# Compound activity as filed in PubChem BioAssay.
# Compounds with a hit are over-represented: about 2.4% of the library has one in this group of screens.
# S1P4 antagonist – S1P4 receptor antagonists, primary screen, cell-based | S1P4-expressing cells, antagonist mode, reporter read-out | inhibition, % at 4.98 µM | 220,000 compounds, 0.26% hits; in the data active means inhibition above about 29%;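 further: 0% = wells stimulated with agonist and 100% = vehicle wells without agonist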
# NPY Y2 blocker – NPY-Y2 receptor antagonists, primary screen, cell-based; NPY-Y2 expressing cells, antagonist mode; 140,000 compounds, 0.99% hits; AID 793, 2007; inhibition, % at 2.7 µM; Neuropeptide Y receptor type 2 (Homo sapiens), P49146; in the data active means inhibition above about 17%;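 further: 0% = vehicle with agonist challenge and 100% = reference antagonist with challenge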
# NPY-Y1 antag – NPY-Y1 receptor antagonists, primary screen, cell-based | 200,000 compounds, 1% hits | inhibition, % at 3.6 µM | HEK293-CNG Y1 cells, membrane potential fluorescence; NPY at EC95, then isoproterenol;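 active means inhibition above the campaign mean inhibition of all tested compounds plus 3 SD, cut at about 20% in these data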;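 further: 0% = DMSO wells given NPY plus isoproterenol and 100% = isoproterenol alone without NPY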
# Target sequence (P25929 whole entry, looked up): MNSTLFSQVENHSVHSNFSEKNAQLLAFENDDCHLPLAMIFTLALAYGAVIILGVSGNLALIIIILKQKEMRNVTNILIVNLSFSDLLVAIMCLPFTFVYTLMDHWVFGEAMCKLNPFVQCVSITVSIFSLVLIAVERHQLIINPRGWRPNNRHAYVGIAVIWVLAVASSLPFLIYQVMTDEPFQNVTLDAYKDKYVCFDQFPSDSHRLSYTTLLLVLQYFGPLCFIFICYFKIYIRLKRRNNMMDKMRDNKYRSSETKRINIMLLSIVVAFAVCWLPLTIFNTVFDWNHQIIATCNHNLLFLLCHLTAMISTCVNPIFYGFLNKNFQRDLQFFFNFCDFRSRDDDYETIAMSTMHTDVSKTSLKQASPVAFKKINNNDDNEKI
#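 Material: HEK293 cells with Y1 receptor plus CNG channel; times: compound incubation 1 h at room temperature, readout 45 min post-stimulation; signal: fluorescence, membrane potential probe; read-out basis: fluorescence ratio normalized to % inhibition between controls; benchmarks: full-block control isoproterenol-only wells, zero-block control NPY plus isoproterenol wells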
# S1P4 ag – S1P4 receptor agonists, primary screen, cell-based. AID 1509, 2009. 220,000 compounds, 0.35% hits. Sphingosine 1-phosphate receptor 4 (Homo sapiens), O95977. activation, % at 4.98 µM. S1P4-expressing cell line, agonist reporter assay; in the data active means activation above about 11%;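 further: 0% = DMSO vehicle and 100% = reference agonist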
# NPY-Y1 PAM-ag – NPY-Y1 receptor potentiators or agonists, primary screen, cell-based; activation, % at 3.6 µM; NPY-Y1 expressing cells, potentiator/agonist activation; 220,000 compounds, 0.37% hits; in the data active means activation above about 33%, passing the limit was not always enough;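 further: cells stimulated with NPY at EC10 then isoproterenol at EC100; 0% = low agonist plus stimulus and 100% = saturating agonist plus stimulus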
# NPY2 pot ag – NPY-Y2 potentiators or agonists, primary screen, cell-based. cells expressing NPY-Y2, potentiator/agonist read-out. activation, % at 3.6 µM. 220,000 compounds, 0.45% hits. AID 1359, 2008; in the data active means activation above about 27%;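 further: cells stimulated with NPY near EC25 plus isoproterenol at EC100; 0% = vehicle plus submaximal agonist and 100% = vehicle plus saturating agonist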
# Active calls of the source: *; / = no result given.
SMILES,S1P4 antagonist,NPY Y2 blocker,NPY-Y1 antag,S1P4 ag,NPY-Y1 PAM-ag,NPY2 pot ag
CC(C)(C)c1ccc(OCC(O)CSc2ncn[nH]2)cc1 (configuration not stated),-4.0,0.0,1.6,-2.1,-5.0,-11.2
CC(C)c1ccc(S(=O)(=O)c2n[nH]n3c2nc(=O)c2ccccc23)cc1,-9.2,12.8,3.9,0.4,-10.8,0.4
CC(C)Cc1nc2oc3c(N4CCN(CCO)CC4)ncnc3c2c2c1CCCC2,-0.1,17.1*,9.2,-1.0,-10.1,3.4
Cc1ccc(-c2c(C(=O)NCc3ccc(F)cc3)oc(=O)c3ccccc23)cc1,-17.4,7.5,1.8,-1.3,-18.0,-15.4
COc1ccc(C2SCCN2C(=S)Nc2cccc(Cl)c2)cc1 (configuration not stated),-12.3,2.6,-2.0,-0.9,-14.8,-4.2
Cc1ccc(S(=O)(=O)N2CCC(NC(=O)c3ccccc3)CC2)cc1,-4.7,/,-0.2,3.9,-2.0,-8.3
Cc1ccc2[nH]c3c(=O)n4c(nc3c2c1)SCC4,5.5,/,0.3,0.9,13.9,13.5
Cc1ccccc1Nc1nc(N)c2ccccc2n1,-3.5,/,3.1,0.5,-8.3,11.9
O=[N+]([O-])c1cccc(S(=O)(=O)c2cccc([N+](=O)[O-])c2)c1,-6.3,/,-3.6,1.8,-0.6,8.2
CCc1nc(N2CCCC(C)C2)c2oc3ccccc3c2n1 (configuration not stated),-2.5,29.2*,37.5*,1.8,-25.1,-22.7
Cc1ccc(-n2c(-c3ccc(Br)cc3)c[n+]3c2CCc2ccc4cccnc4c2-3)cc1,-8.0,69.6*,54.2*,-1.9,-74.1,-28.6
CCNC(=O)/C(=C\C=C\c1ccccc1)NC(=O)c1ccc(Br)o1,-5.8,0.6,-0.6,0.9,-23.2,6.0
OC(CNCCc1ccc(C(F)(F)F)cc1)COc1cccc2ccccc12 (configuration not stated),-16.5,6.0,-8.2,0.3,60.5*,46.3*
CCn1c(/C=C/Nc2ccccc2)[n+](CC)c2ccc(Cl)cc21,-23.8,12.5,4.4,0.6,-6.4,0.2
CC(C)N1CCN(Cc2ccc(Sc3nncn3C)o2)CC1CCO (configuration not stated),-9.1,/,/,-0.1,5.7,-5.3
Cc1ccc(C(=O)CSc2cc(C)nc(SCC(=O)c3ccccc3)n2)cc1,0.8,11.1,10.1,-0.6,-10.8,-6.2
O=C(/C=C/c1cn(-c2ccccc2)nc1-c1cccnc1)c1ccco1,17.4,/,-3.5,-1.8,1.8,-11.2
O=[N+]([O-])c1ccc2nc(-c3ccc(Cl)cc3)n(OCc3ccccc3)c2c1,3.1,2.5,3.2,1.9,-0.6,-2.8
Fc1ccc(C(c2nnnn2C2CCCC2)N(Cc2ccco2)CC2CCCO2)cc1 (configuration not stated),-9.2,43.2*,31.7*,-3.6,-6.4,4.5
Cc1nc(Nc2ccc(O)cc2)c2c3c(sc2n1)CCCC3,0.6,/,/,0.6,11.1,3.9
Cc1cc(Nc2ncc(Cl)cc2Cl)n(-c2ccccc2C)n1,7.2,20.1*,28.9*,0.2,-12.2,-0.9
Cc1sc(N)nc1C12CC3CC(CC(C3)C1)C2,-5.7,/,-11.1,4.9,46.7*,35.3*
CC(C)(C)n1nnnc1C(c1ccc(F)cc1)N(Cc1ccc(F)cc1)Cc1ccco1 (configuration not stated),-6.6,26.8*,47.4*,0.7,-10.1,-6.8
COc1ccc(CC(=O)NC(C)c2nnc(SCC(=O)Nc3ccccc3)n2C)cc1 (configuration not stated),16.8,/,-4.3,-0.2,2.6,-6.5
COc1cccc2c1C(CO)N1C(C#N)C3CC(C(=O)O)C(C1C2)N3C (configuration not stated),93.6*,/,/,-0.1,-0.1,2.4
Cc1ccc(NC(=O)CCC(=O)NNC(=O)C(c2ccccc2)c2ccccc2)c(C)c1,-7.7,4.4,1.3,-1.1,10.2,-0.9
COc1ccc(C2CC(=O)C=C(NNS(=O)(=O)c3ccc(C)cc3)C2)cc1 (configuration not stated),0.5,6.8,3.8,1.3,-11.6,0.1
